Sampled rows, rich in hits. Any-hit rate of the full collection: about 4%.
Yeast life ext: compounds extending yeast replicative lifespan, primary screen, S. cerevisiae, OD615. S. cerevisiae growth with nicotinamide; deaD strain in restrictive glucose medium. inhibition of the nicotinamide effect, % at 10 µM. 0.68% of 130,000 active. AID 775, 2007;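 active = inhibition above a set limit, placed 3 SD over the median of all compounds, cut at about 26% in these data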;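 note: 0% = nicotinamide-treated wells and 100% = cells grown without nicotinamide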
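System: DeaD-strain S. cerevisiae / Buffer or medium: CSMM-D, restrictive glucose (dextrose) synthetic minimal medium / Probe or stimulus: nicotinamide, 1.5 mM, co-present with compound / Compound: one concentration, 10 µM, DMSO 0.25% / Incubation: 48 h compound exposure at 30 °C, humidified / Technique: optical density (absorbance) at 615 nm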
MDM2 E3 inh: MDM2-luciferase reporter signal enhancers, primary screen, MDM2 E3 ligase inhibitor project, cell-based, luminescence, 1536-well | cell-based MDM2 ubiquitination luciferase reporter, 2 h; 0 = plate control, 100 = twice control, blank-subtracted | signal enhancement, % at 5 µM | 0.11% of 210,000 active | AID 1230, 2008;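 active = signal enhancement of 30% or more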;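 note: luminescence tracks abundance of the self-degrading MDM2-luciferase fusion protein; higher signal means inhibition of MDM2 E3 ligase activity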
Target sequence (Q00987 whole entry, looked up, the tested form may be a part): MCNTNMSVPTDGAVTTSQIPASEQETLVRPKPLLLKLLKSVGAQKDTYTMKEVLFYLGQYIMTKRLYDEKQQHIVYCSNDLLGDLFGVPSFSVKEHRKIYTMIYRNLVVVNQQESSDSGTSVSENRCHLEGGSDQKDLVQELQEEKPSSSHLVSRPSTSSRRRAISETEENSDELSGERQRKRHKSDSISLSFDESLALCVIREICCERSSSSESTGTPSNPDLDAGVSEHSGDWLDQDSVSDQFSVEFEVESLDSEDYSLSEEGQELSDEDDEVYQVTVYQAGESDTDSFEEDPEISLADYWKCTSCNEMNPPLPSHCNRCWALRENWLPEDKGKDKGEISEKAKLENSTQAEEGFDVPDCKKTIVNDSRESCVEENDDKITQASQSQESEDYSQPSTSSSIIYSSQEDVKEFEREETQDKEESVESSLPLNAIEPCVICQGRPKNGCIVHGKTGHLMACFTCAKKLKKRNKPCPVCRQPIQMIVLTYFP
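Test system: stable mammalian line carrying autodegrading MDM2–luciferase fusion reporter; quantity: 2000 cells in each well; times: 4 h cell settling then 2 h compound exposure, 37 °C; detection: luminescence with SteadyLite reagent, 15 min at room temperature; evaluation: percent signal gain over controls, blank-subtracted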
Yeast growth inh: growth inhibitors of yeast BB579 in restrictive medium, primary screen, yeast lifespan-shortening project, S. cerevisiae | OD615, 48 h | inhibition, % at 10 µM | 0.51% of 140,000 active;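 active = inhibition above a set limit, 3 SD over the mean compound inhibition, cut at about 44% in these data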
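Material: Saccharomyces cerevisiae DeaD strain BB579, replicative lifespan model yeast; buffer or medium: CSMM-D restrictive synthetic medium containing dextrose (glucose); compound: 10 µM single dose, DMSO 0.25%; timing: 48 h compound exposure at 30 °C after 4 h preincubation; signal: turbidity as optical density at 615 nm; benchmarks: positive control amphotericin B 10 µg/mL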
RAM network inh: inhibitors of the yeast RAM network, primary screen, dse1pr::URA3 reporter, 5-FOA selection; S. cerevisiae dse1pr::URA3 reporter, 5-FOA growth OD615, 2 d; analog-sensitive cbk1-as2 kinase mutant strain; inhibition, % at 50 µM; 1.8% of 190,000 active; AID 868, 2007;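 active = inhibition above a set limit, 3 SD over mean compound inhibition, cut at about 8.4% in these data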;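 note: 0% = DMSO-only wells with no growth and 100% = 10 µM 1-NA-PP1 full growth; inhibition rescues growth on 5-FOA so higher OD means more RAM inhibition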
Insulin prom inh: inhibitors of insulin promoter-driven GFP, primary screen, imaging, TRM-6 cells, eGFP reporter, cell count; inhibition, % at 2 µM; 0.9% of 130,000 active; reporter expression induced with tamoxifen;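 active = inhibition above the mean plus 3 SD, with well images judged a real hit on visual review, cut at about 60% in these data, passing the limit was not always enough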
Measles CPE: compounds protecting cells from measles virus cytopathic effect, primary screen, measles RdRp inhibitor project, single point, MLSMR library, absorbance. Measles virus-infected cells, CPE protection. protection (pct of control), % at 4 µM. 1.5% of 140,000 active; in the data active = protection mostly above about 24%, no sharp cut-off; inactive = mostly below about 26%
The depositor's hits bear a star; . = no result given.

SMILES	Yeast life ext	MDM2 E3 inh	Yeast growth inh	RAM network inh	Insulin prom inh	Measles CPE
O=C(Nc1ccccc1)C1=C[C@@H](c2ccc(C(F)(F)F)cc2)C[C@@H](OCc2ccc(CO)cc2)O1	.	.	.	9.7*	.	.
O=C(O)CSc1c(-c2ccccc2)c2cc(Cl)ccc2[nH]c1=O	-0.8	-13.4	-26.1	7.7	.	2.8
CC(C)NC(=O)C1CCCN(S(=O)(=O)c2cccs2)C1 (stereo not given)	-14.2	-4.8	-32.9	0.3	-9.1	13.1
O=c1c2ccccc2c(C=Nc2cccc(S(=O)(=O)NCc3ccco3)c2)c(O)n1-c1ccc(Cl)cn1	2.1	-5.9	-35.7	8.6*	.	5.5
CN(/N=C/c1ccc2c(c1)OCO2)c1ccccc1	-10.2	.	-47.2	4.1	-10.7	10.3
Cc1nc(C)c(-c2csc(Nc3cccnc3)n2)s1	-10.4	-7.9	-29.5	-0.6	87.1*	1.9
Cc1ccc(S(=O)(=O)NC(=O)c2ccc(-c3ccc(-c4ccccc4)cc3)o2)c(C)c1	-7.3	.	-34.5	7.2	66.7*	1.2
COc1ccccc1-n1cnnc1SCC(=O)Nc1nc(C)c(Cl)cc1Cl	-8.5	-13.1	-6.2	0.9	-41.0	2.5
CCOc1ccc(-c2nnc3sc(-c4ccccc4OC)nn23)cc1	.	.	.	.	-52.0	.
O=C(NCCC1=CCCCC1)c1ccc(Cl)cc1	.	-29.9	.	0.0	.	.
Nc1c(C(=O)NCc2ccc3c(c2)OCO3)nnn1-c1ccc(OC(F)(F)F)cc1	4.4	-6.6	-40.6	4.5	-54.9	53.9*
COc1nccnc1NS(=O)(=O)c1ccc(NC(=S)NC(=O)/C=C/c2ccc(F)cc2)cc1	10.1	4.3	-50.2	11.2*	25.0	3.3
CCOC(=O)N1CCN(C(=O)Cn2nc(C)c3sc4ccccc4c3c2=O)CC1	-6.1	-24.3	44.6*	-0.8	.	8.7
CN(c1cccc(Cl)c1)S(=O)(=O)c1cccc(C(=O)Nc2nc3ccccc3[nH]2)c1	10.0	-10.0	-19.2	7.0	.	9.8
O=C(O)C(Cc1c[nH]c2ccccc12)N1C(=O)C2C3c4ccccc4C(c4ccccc43)[C@@H]2C1=O (stereo not given in full)	.	-8.8	.	.	.	.
COc1ccc(Nc2nc3ccc(C)cn3c(=O)c2/C=N/O)cc1	.	-3.8	.	5.1	.	.
Cc1cc(S(=O)(=O)N(Cc2ccccc2)Cc2ccc(N(C)C)cc2)ccc1-n1cnnn1	-4.3	-3.7	-43.3	-0.5	11.1	16.9
CCN(CC)S(=O)(=O)c1ccc(Cl)c(NC(=O)COc2ccccc2[N+](=O)[O-])c1	6.7	-11.7	-27.0	8.8*	17.5	9.1
CC1(C)CC2(C)Nc3ccccc3N2C(=S)N1 (stereo not given)	3.5	9.3	-66.8	0.5	-14.3	3.7
Cc1ccc(S(=O)(=O)CCN2CCC(n3cccc3)CC2)cc1	.	-1.6	.	.	.	.
CCCn1c(N2CCN(CC(=O)NCc3cccs3)CC2)nc2ccccc21	-6.3	-15.7	-8.2	-0.1	-10.8	60.7*
O=C(O)/C=C/C(=O)Nc1ccccc1C(=O)OCC(=O)c1ccc2c(c1)OCCO2	.	-39.6	.	0.9	55.6	.
Cc1cc(C(=O)CSc2nn3c(=O)c(C(C)(C)C)nnc3s2)c(C)n1C	.	-9.6	.	2.3	-13.3	.
O=C(NC(=S)Nc1ccc(N2CCOCC2)cc1)c1cncc(Br)c1	-7.2	-9.0	-10.9	-0.1	66.7*	14.8
CC(=O)N(CCCN1CCOCC1)Cc1ccncc1	-4.9	-30.5	-24.5	1.0	28.6	56.6*
SMILES	Yeast life ext	MDM2 E3 inh	Yeast growth inh	RAM network inh	Insulin prom inh	Measles CPE
O=C(OCCN1C(=O)c2cccc3c(N4CCOCC4)ccc(c23)C1=O)c1ccccc1Cl	0.0	-10.8	-31.7	4.4	14.3	3.5
NC(=O)C1CCN(C(=O)CSc2nc3ccccc3[nH]2)CC1	-10.5	-4.3	-12.4	1.6	18.3	16.0
Cc1nc2cc(NCc3ccccc3O)ccc2n1Cc1ccccc1	.	13.1	.	-1.0	.	.
O=C1C(C2=C(O)c3ccccc3C2=O)=Nc2ccccc21	44.6*	7.4	-9.2	2.7	-440.0	17.2
COc1ccc([N+](=O)[O-])cc1NC(=O)CSc1ccccc1	-14.3	-0.7	-25.6	4.6	-8.3	66.2*
CC(C)[C@H](NC(=O)Nc1cccc(Br)c1)C(=O)O	4.8	7.8	13.8	0.4	31.0	28.2
CSc1cccc(NC(=O)Cn2cccc2)c1	-15.0	9.0	-28.9	2.5	.	79.8*
CC(=O)NC1C(=O)SC1(C)C (stereo not given)	-0.2	-13.8	2.0	2.0	87.5*	22.2
Cc1nc2ccccc2nc1N1CCCC1	.	-8.9	.	.	.	.
O=C(Nc1ccc(S(=O)(=O)Nc2ccc(Cl)cc2)cc1)C1CCCO1 (stereo not given)	-10.2	-3.0	-72.7	-1.4	-80.0	39.6*
CCCCCC1CC1C(=O)N/N=C/c1ccc(N(C)C)cc1 (stereo not given)	41.7*	-8.4	-35.6	0.7	.	7.2
CCn1c(=O)cc(OCC(=O)NCCc2cccc(C)c2)c2ccccc21	.	-1.2	.	3.6	-129.4	.
CCC(C)(NC(=O)c1ccc2c(c1)OCO2)C(=O)NC1CCCCC1 (stereo not given)	.	-2.4	.	-0.5	-20.0	.
COc1cc(Br)cc(CNc2ccc(F)c([N+](=O)[O-])c2)c1O	.	-1.8	.	8.9*	39.5	.
COCCNC(=O)/C=C/c1c(Cl)cccc1Cl	-7.1	7.4	-9.5	0.9	71.4*	17.6
COc1ccc(N(C(=O)CCl)C(C(=O)NCCc2ccccc2)c2cccs2)cc1Cl (stereo not given)	-7.0	.	-41.0	1.4	-257.1	0.6
COc1ccc(-c2nnc3sc(C(C)N4C(=O)c5ccccc5C4=O)nn23)cc1 (stereo not given)	30.5*	-6.4	-22.8	0.8	.	11.4
C=CCNC(=O)O/N=C/c1csc([N+](=O)[O-])c1	.	0.2	.	.	.	.
CC(=O)n1cc([C@@H]2C=C(C(=O)NCc3ccccc3)O[C@H](OCCCCO)C2)c2ccccc21	.	.	.	3.1	.	.
CCn1c(CCNC(=O)c2cccs2)nnc1SCC(=O)Nc1nc(-c2ccccc2)cs1	.	.	-4.2	2.7	-27.8	34.5*
CN1C(C(=O)NCc2cccc(Br)c2)CC2Cn3c(nc4cc5ccccc5cc43)C21 (stereo not given)	.	31.4*	.	.	.	.
COc1ccc(OC)c(NC(=O)CS(=O)(=O)c2ccccc2)c1	-9.2	-3.6	-38.7	0.5	-309.1	14.2
N#C/C(=C1\CCCN1)c1ccc2ccccc2n1	-20.2	18.8	-10.9	7.9	.	18.3*
Cc1ccc(NC(=S)c2nc3ccccc3s2)cc1	-12.5	-60.8	-41.6	5.6	6.9	28.2
COc1ccc(CNC(=O)COC(=O)c2ccccc2C(=O)c2ccccc2)cc1	.	-5.9	.	1.3	.	.

Screens: PubChem BioAssay, several laboratories
